# Published values from different studies.
# CNR2: Cannabinoid receptor 2 (CNR2, Homo sapiens, UniProt P34972)
# CASR: Extracellular calcium-sensing receptor (CASR, Homo sapiens, UniProt P41180)
# F10: Coagulation factor X (F10, Homo sapiens, UniProt P00742)
SMILES,target,test,conditions,measurement,value
C=C1CC/C=C(\C)CC[C@@H]2[C@@H]1CC2(C)C,CNR2,"ligand displacement, radioligand",cell membranes,Ki,> 10000 nM
CC(NCc1cccc(-n2cccn2)c1)c1csc2ccccc12 (stereo not shown),CASR,"G protein activation, agonist, BRET",,EC50,444 nM
CNC(=O)c1ccc(-c2cnn3ccc(C(=O)N(C)c4ccc(Cl)c(C(=O)O)c4)cc23)cc1,"Histamine H3 receptor (HRH3, Homo sapiens, UniProt Q9Y5N1)",cell-free assay,,IC50,> 30000 nM
CCC(CC)(NC(=O)c1ccc(C2CC2)c(Cc2ccc(F)cc2)n1)C(=O)NCCOCCOCCNC(=O)c1ccc2c(c1)C1(OC2=O)c2ccc(N(C)C)cc2[Si](C)(C)c2cc(N(C)C)ccc21,CNR2,"ligand displacement, radioligand",cell membranes,Ki,676 nM
CC(C)C[C@@H]1NC(=O)[C@H](C(C)(C)C)NC(=O)[C@H](Cc2ccc(O)cc2)NC(=O)[C@@H]2CCCN2C(=O)[C@H](CCCCN)NC(=O)[C@H](CCCNC(=N)N)NC1=O,"Neurotensin receptor type 1 (Ntsr1, Rattus norvegicus, UniProt P20789)","ligand displacement, flow cytometry",,Ki,> 100000 nM
CNC(C)Cc1ccc2c(c1)OCO2 (stereo not shown),"Solute carrier family 22 member 2 (SLC22A2, Homo sapiens, UniProt O15244)","transporter uptake, inhibitor",,Ki,1900 nM
CC(=O)N[C@H]1C/C=C/COc2ccc(cc2)C[C@@H](C(=O)N[C@@H](CCCNC(=N)N)C(=O)c2nc3ccccc3s2)NC(=O)[C@H](CC(C)C)NC1=O,F10,"enzyme activity, inhibitor, absorbance",with preincubation,IC50,8810 nM
CCCCCc1cc(O)c2c(c1)OC(C)(C)[C@@H]1CC[C@@H](C)C=C21,CNR2,"ligand displacement, radioligand",cell membranes,Ki,28 nM
CC(=O)N[C@H]1Cc2ccc(cc2)OCCCC[C@@H](C(=O)N[C@@H](CCCNC(=N)N)C(=O)c2nc3ccccc3s2)NC(=O)[C@H](CC(C)C)NC1=O,F10,"enzyme activity, inhibitor, absorbance",with preincubation,IC50,2650 nM
C[C@@H](NCCCc1cccc(C(F)(F)F)c1)c1cccc2ccccc12,CASR,"G protein activation, agonist, BRET",,EC50,71 nM
